Data reported in paper PMC7049346 (Haematologica, 2019).

Legend:
PDE2A3 = PDE2A3 (Homo sapiens, UniProt O00408); assay: PDE enzyme inhibition, radiometric assay; format: biochemical
Outline: (§1)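 Recombinant human PDE enzymes (33 in the panel) were incubated in vitro with increasing concentrations of the test compound. Enzyme activity was measured radiometrically and IC50 values derived.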

PDE4D1 = PDE4D1 (Homo sapiens, UniProt Q08499); assay: PDE enzyme inhibition, radiometric assay; format: biochemical
Outline: as §1

[1] = test system: erythroid cells from CD34+ progenitors of SCD patients; assay: HbF induction in SCD patient-derived erythroblasts; format: cell-based, human; conditions: 10 μM IMR-687, five days, n=9, P<0.01
Outline: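 CD34⁺ progenitors came from the blood or bone marrow of nine SCD donors. Cells grew seven days with 15% BIT 9500, 2 mM L-glutamine, IL-3 (10 ng/mL), IL-6 and SCF (100 ng/mL). CD36⁺ cells were then isolated and grown five days with SCF, IL-3 and EPO (2 UI/mL) plus DMSO, 30 μM hydroxyurea or 10 μM test compound. HbF⁺ cells (%) and HbF MFI were read by PE-anti-HbF FACS, gated LiveDead⁻/GPA⁺/Band3⁺.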

PDE5A3 = PDE5A3 (Homo sapiens, UniProt O76074); assay: PDE enzyme inhibition, radiometric assay; format: biochemical
Outline: as §1

[2] = Brain and plasma exposure in mice; format: in vivo, C57Bl/6J mice
PDE1A3 = PDE1A3 (Homo sapiens, UniProt P54750); assay: PDE enzyme inhibition, radiometric assay; format: biochemical
Outline: as §1

PDE11A1 = PDE11A1 (Homo sapiens, UniProt Q9HCR9); assay: PDE enzyme inhibition, radiometric assay; format: biochemical
Outline: as §1

PDE10A2 = PDE10A2 (Homo sapiens, UniProt Q9Y233); assay: PDE enzyme inhibition, radiometric assay; format: biochemical
Outline: as §1

PDE4C2 = PDE4C2 (Homo sapiens, UniProt Q08493); assay: PDE enzyme inhibition, radiometric assay; format: biochemical
Outline: as §1

PDE8A1 = PDE8A1 (Homo sapiens, UniProt O60658); assay: PDE enzyme inhibition, radiometric assay; format: biochemical
Outline: as §1

PDE2A3, sequence (O00408 whole entry): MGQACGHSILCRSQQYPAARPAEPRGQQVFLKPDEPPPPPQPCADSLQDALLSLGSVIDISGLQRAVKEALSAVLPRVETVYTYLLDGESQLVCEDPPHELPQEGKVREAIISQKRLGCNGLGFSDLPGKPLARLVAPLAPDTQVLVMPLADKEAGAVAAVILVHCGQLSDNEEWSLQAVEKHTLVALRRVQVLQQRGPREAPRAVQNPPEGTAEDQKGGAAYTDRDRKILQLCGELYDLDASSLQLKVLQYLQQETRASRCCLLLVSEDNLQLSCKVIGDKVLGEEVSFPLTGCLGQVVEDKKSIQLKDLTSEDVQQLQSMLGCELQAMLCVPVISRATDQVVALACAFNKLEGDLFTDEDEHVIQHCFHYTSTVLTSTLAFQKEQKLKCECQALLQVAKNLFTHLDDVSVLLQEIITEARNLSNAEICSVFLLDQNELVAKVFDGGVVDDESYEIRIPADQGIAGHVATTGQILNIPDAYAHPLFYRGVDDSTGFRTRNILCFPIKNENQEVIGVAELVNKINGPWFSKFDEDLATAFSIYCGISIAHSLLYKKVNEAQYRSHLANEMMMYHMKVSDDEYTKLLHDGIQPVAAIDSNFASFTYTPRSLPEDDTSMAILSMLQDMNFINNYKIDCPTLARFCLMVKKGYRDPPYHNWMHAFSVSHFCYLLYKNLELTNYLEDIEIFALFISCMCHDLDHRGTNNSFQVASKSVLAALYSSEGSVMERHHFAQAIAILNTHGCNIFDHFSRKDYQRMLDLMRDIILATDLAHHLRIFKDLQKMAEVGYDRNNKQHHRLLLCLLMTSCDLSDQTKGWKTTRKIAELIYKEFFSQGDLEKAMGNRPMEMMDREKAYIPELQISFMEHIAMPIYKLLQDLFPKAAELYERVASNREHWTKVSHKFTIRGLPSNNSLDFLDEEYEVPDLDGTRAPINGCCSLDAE
PDE11A1, sequence (Q9HCR9 445-933): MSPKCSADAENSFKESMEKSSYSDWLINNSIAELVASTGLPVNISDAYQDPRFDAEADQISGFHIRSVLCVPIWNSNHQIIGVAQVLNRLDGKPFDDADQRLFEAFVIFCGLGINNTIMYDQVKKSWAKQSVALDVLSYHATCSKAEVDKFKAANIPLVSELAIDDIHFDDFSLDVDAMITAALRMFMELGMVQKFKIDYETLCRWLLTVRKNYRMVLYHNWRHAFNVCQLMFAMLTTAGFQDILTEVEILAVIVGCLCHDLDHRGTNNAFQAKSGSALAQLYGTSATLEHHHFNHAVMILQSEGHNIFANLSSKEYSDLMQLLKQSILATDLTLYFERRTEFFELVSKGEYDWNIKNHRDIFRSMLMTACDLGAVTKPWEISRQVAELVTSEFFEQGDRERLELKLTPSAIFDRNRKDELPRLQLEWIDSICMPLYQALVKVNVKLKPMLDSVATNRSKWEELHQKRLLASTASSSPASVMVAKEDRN
PDE4D1, sequence (Q08499 1-584 isoform Q08499-4): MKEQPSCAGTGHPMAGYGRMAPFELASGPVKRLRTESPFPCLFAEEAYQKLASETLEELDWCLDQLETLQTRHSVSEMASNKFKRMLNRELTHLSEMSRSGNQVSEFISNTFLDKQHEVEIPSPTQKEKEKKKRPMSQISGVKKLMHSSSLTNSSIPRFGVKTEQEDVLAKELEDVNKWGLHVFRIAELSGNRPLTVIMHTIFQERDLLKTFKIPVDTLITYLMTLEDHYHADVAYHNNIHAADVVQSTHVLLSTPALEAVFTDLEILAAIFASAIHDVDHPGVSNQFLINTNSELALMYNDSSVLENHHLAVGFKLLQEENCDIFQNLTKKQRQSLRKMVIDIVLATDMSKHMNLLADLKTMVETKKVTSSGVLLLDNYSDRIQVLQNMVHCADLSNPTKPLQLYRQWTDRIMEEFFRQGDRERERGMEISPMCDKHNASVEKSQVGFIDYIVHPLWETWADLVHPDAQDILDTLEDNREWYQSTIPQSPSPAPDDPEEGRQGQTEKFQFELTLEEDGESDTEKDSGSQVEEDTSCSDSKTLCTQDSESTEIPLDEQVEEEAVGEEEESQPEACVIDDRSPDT
PDE1A3, sequence (P54750 whole entry): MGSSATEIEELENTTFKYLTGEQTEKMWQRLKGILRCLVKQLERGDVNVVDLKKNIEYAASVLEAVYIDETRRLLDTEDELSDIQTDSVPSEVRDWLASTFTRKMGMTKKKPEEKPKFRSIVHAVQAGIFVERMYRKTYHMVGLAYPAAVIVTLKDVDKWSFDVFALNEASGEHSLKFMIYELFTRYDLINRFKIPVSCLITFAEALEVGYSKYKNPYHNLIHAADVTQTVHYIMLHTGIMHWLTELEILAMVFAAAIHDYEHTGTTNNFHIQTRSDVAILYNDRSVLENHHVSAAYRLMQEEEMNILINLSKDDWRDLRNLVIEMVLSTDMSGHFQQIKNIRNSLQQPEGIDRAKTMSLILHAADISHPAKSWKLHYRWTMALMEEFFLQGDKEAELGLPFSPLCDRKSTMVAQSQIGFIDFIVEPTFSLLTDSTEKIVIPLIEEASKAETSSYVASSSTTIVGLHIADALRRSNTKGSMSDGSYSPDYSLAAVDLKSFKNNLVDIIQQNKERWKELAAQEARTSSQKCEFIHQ
PDE10A2, sequence (Q9Y233 267-1055): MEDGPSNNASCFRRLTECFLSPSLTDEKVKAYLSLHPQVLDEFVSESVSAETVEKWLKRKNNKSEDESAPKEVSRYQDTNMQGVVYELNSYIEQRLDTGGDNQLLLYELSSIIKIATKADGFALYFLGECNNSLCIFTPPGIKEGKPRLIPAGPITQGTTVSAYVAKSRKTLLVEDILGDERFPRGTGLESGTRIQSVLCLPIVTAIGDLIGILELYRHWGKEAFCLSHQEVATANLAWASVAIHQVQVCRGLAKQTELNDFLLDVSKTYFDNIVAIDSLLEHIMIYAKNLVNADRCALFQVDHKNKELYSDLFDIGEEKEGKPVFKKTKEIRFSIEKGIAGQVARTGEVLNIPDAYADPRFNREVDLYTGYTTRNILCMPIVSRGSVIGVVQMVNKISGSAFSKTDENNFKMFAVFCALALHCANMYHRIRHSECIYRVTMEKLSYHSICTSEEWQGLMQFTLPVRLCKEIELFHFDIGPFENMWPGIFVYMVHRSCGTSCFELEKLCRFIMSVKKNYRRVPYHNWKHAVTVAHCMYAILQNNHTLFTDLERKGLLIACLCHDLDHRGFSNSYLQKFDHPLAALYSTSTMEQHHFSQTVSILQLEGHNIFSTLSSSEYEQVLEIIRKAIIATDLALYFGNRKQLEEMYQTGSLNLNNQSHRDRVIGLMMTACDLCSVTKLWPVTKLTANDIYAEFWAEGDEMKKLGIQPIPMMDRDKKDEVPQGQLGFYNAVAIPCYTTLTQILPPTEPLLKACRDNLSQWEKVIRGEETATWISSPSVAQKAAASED
PDE8A1, sequence (O60658 whole entry): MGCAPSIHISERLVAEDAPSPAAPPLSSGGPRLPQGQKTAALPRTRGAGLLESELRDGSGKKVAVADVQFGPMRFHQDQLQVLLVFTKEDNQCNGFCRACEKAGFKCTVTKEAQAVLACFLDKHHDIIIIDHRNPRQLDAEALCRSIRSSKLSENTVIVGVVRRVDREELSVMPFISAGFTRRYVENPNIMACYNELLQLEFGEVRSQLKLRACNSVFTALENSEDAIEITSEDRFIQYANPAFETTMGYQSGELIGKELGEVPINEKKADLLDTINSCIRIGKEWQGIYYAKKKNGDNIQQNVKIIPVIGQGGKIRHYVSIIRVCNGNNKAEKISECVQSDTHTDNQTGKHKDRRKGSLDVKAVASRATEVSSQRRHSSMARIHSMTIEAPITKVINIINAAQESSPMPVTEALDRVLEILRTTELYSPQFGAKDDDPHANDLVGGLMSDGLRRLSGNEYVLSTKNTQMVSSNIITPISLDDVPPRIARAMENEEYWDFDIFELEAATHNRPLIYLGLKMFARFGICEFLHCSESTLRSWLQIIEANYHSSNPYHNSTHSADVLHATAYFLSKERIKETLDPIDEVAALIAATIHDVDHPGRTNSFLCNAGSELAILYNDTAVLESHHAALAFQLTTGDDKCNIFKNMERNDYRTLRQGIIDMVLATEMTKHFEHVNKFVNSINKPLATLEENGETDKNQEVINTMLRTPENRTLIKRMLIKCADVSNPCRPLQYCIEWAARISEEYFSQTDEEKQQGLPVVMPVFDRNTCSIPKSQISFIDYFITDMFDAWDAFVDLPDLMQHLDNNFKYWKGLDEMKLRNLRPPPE
PDE4C2, sequence (Q08493 107-712): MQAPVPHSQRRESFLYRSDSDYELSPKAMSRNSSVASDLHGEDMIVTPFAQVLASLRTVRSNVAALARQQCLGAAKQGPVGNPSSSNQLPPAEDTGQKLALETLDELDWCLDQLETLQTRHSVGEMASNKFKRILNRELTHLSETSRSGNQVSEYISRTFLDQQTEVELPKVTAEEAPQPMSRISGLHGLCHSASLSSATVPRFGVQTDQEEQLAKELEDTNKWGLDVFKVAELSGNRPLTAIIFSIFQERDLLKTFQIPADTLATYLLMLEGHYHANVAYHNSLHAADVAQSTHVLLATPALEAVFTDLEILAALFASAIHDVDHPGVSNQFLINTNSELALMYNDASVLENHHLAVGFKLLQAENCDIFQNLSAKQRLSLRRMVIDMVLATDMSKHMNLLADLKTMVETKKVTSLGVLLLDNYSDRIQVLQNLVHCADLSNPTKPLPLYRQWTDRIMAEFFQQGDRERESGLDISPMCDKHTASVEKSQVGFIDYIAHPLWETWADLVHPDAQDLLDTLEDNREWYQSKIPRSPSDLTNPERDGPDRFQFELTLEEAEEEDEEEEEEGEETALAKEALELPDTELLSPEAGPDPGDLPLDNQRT

IC50 (PDE2A3): > 100 µM
IC50 (PDE4D1): > 100 µM
IC50 (PDE5A3): > 100 µM
brain exposure levels lower than PF-04447943 ([2]; C57Bl/6J mice, 10 mg/kg/day for five days): 5 fold
Kp at 5 days ([2]; C57Bl/6J, mouse, brain/plasma, 10 mg/kg/day): 0.07
IC50 (PDE1A3): 88.4 µM
IC50 (PDE11A1): > 100 µM
IC50 (PDE10A2): > 100 µM
IC50 (PDE4C2): > 100 µM
IC50 (PDE8A1): > 100 µM
SMILES: C[C@@H]1CN(Cc2ncccn2)C[C@H]1c1cn2c(C3CCOCC3)ncc2c(=O)[nH]1 [IMR-687]
percentage of F-cells (HbF positive) ([1]; DMSO control 13.3%): 21.9%
intensity of HbF staining (MFI) ([1]; control 6073±1217): 7813±1374
